# From PubChem BioAssay AID488748 (Sanford-Burnham Center for Chemical Genomics, 2010)
# Calls of active or inactive are those of the source.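 How the source made its calls: active means compounds whose mean dose-response EC50 for APJ receptor activation is under 20 micromolar; inactive means the rest.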
# Biological target: Apelin receptor (Homo sapiens) (UniProt P35414)
# Assay: apelin receptor activators, concentration-response – cell-based, luminescence, uHTS hits, dose response (AID 488748)
# Details: CHO-K1 APJ PathHunter beta-arrestin
# Summary of the method: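 Assay system – CHO-K1 cells stably expressing ProLink-tagged APJ and enzyme-acceptor-fused beta-arrestin · Doses – compound dose series over a concentration range · Schedule – 90 min compound treatment at 25 °C · Detection – beta-gal complementation luminescence · Controls – Apelin-13 agonist as positive control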
# Chain of Apelin receptor (Homo sapiens) (P35414 whole entry, looked up): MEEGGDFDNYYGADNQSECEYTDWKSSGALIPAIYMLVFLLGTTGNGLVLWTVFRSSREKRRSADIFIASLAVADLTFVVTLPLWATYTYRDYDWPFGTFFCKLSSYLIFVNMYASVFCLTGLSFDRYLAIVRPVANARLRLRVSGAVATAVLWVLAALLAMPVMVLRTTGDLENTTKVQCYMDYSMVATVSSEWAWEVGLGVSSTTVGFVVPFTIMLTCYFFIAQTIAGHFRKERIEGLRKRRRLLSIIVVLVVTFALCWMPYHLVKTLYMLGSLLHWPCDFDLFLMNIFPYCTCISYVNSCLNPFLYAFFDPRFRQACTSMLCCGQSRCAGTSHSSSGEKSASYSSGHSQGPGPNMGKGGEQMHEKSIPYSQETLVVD
row,EC50,SMILES
1,> 100 µM (inactive),COC(=O)C1=C(Cn2cnc3ccccc32)NC(=O)NC1c1cc(C)ccc1C (stereo not given)
2,> 100 µM (inactive),CCOC(=O)C1=C(Cn2cnc3ccccc32)NC(=O)NC1c1cc(C)ccc1C (stereo not given)
3,> 100 µM (inactive),CCCCCCc1cc2cc(-c3nnc(-c4cc(OC)c(OC)c(OC)c4)o3)c(=O)oc2cc1O
4,7.6 µM,CC1=CC(=O)C(C(C)C)=C/C1=N/OS(=O)(=O)c1ccccc1
5,> 100 µM (inactive),COc1ccc(/C=N/Nc2cc(C)nc3ccc(OC)cc23)c(OC)c1
